Active and inactive are the calls of the source. No cut-off for these calls is given here.
Columns and labels:
UO-31 = experiment: Anticancer activity against human UO31 cells after 48 hrs by SRB assay; format: functional; settings: UO-31, 48 h
NCI-H226 = experiment: Anticancer activity against human NCI-H226 cells after 48 hrs by SRB assay; format: functional; settings: NCI-H226, 48 h
A-375 [1] = experiment: Induction of apoptosis in human A375 cells assessed as reduction in CDK2 protein level at 4 uM after 24 hrs by Western blotting; format: functional, cell-based
Summary of the method: (§1)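 A375 cells were treated for 24 h and lysed in ice-cold RIPA buffer (1% NP-40, 0.5% deoxycholate, 0.1% SDS, protease inhibitors). Protein was quantified by Bradford assay, and 30 µg/lane was run on 12% SDS-PAGE and transferred to PVDF. Membranes were blocked 2 h at RT in TBST with 5% blocker, incubated with primary antibody overnight at 4 °C, then with HRP secondary (1:2000, 1 h, RT). Detection was by chemiluminescence, with β-actin as loading control.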

HCC 2998 = experiment: Anticancer activity against human HCC2998 cells after 48 hrs by SRB assay; format: functional; settings: HCC 2998, 48 h
T47D = experiment: Anticancer activity against human T47D cells after 48 hrs by SRB assay; format: functional
A-375 [2] = experiment: Cell cycle arrest in human A375 cells assessed as accumulation at G2/M phase at 4 uM after 24 hrs using propidium iodide staining by FACS; format: functional
Summary of the method: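 Treated A375 cells (24 h) were harvested with trypsin-EDTA and fixed in ice-cold 70% ethanol (4 °C, 30 min). After a PBS wash, they were incubated with 1 mg/mL RNase A (37 °C, 30 min) and stained with propidium iodide solution containing trisodium citrate and Triton X-100. DNA content was measured by flow cytometry on 20,000 events. Controls were DMSO-treated.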

MDA-MB-435 = experiment: Anticancer activity against human MDA-MB-435 cells after 48 hrs by SRB assay; format: functional; settings: MDA-MB-435, 48 h
OVCAR-8 = experiment: Anticancer activity against human OVCAR8 cells after 48 hrs by SRB assay; format: functional; settings: OVCAR-8, 48 h
OVCAR-3 = experiment: Anticancer activity against human OVCAR-3 cells after 48 hrs by SRB assay; format: functional; settings: OVCAR-3, 48 h
UACC-62 = experiment: Anticancer activity against human UACC62 cells after 48 hrs by SRB assay; format: functional; settings: UACC-62, 48 h
IGROV-1 = experiment: Anticancer activity against human IGROV1 cells after 48 hrs by SRB assay; format: functional; settings: IGROV-1, 48 h
Malme-3M = experiment: Anticancer activity against human MALME-3M cells after 48 hrs by SRB assay; format: functional
SF-539 = experiment: Anticancer activity against human SF539 cells after 48 hrs by SRB assay; format: functional; settings: SF-539, 48 h
A-375 [3] = experiment: Induction of apoptosis in human A375 cells assessed as increase in PPAR protein level at 4 uM after 24 hrs by Western blotting; format: functional, cell-based; summary of the method: as §1
SN12C = experiment: Anticancer activity against human SN12C cells after 48 hrs by SRB assay; format: functional
SNB-75 = experiment: Anticancer activity against human SNB75 cells after 48 hrs by SRB assay; format: functional; settings: SNB-75, 48 h
OVCAR-4 = experiment: Anticancer activity against human OVCAR4 cells after 48 hrs by SRB assay; format: functional; settings: OVCAR-4, 48 h
SR = experiment: Anticancer activity against human SR cells after 48 hrs by SRB assay; format: functional
HT-29 = experiment: Anticancer activity against human HT-29 cells after 48 hrs by SRB assay; format: functional; settings: HT-29, 48 h
NCI-H522 = experiment: Anticancer activity against human NCI-H522 cells after 48 hrs by SRB assay; format: functional; settings: NCI-H522, 48 h

**Q.** For `COc1ccc(C2=NOC(c3cc(OC)c(OC)c(OC)c3)C2)cc1OCCCCOc1cc2c(cc1OC)C(=O)N1CCC[C@H]1C=N2` (stereo not given in full), which GI50 (UO-31) is on record?
**A.** 290 nM

**Q.** And the GI50 (NCI-H226)?
**A.** 170 nM

**Q.** What about the Activity (A-375 [1]) of the same molecule?
**A.** Active

**Q.** What about the GI50 (HCC 2998) of the same molecule?
**A.** 190 nM

**Q.** What about the GI50 (T47D) of the same molecule?
**A.** 280 nM

**Q.** What about the Activity (A-375 [2]) of the same molecule?
**A.** 1.23%

**Q.** And the GI50 (MDA-MB-435)?
**A.** 170 nM

**Q.** And the GI50 (OVCAR-8)?
**A.** 370 nM

**Q.** And the GI50 (OVCAR-3)?
**A.** 270 nM

**Q.** And the GI50 (UACC-62)?
**A.** 160 nM

**Q.** And the GI50 (IGROV-1)?
**A.** 240 nM

**Q.** And the GI50 (Malme-3M)?
**A.** 210 nM

**Q.** And the GI50 (SF-539)?
**A.** 220 nM

**Q.** And the Activity (A-375 [3])?
**A.** Active

**Q.** And the GI50 (SN12C)?
**A.** 300 nM

**Q.** And the GI50 (SNB-75)?
**A.** 320 nM

**Q.** What about the GI50 (OVCAR-4) of the same molecule?
**A.** 400 nM

**Q.** What about the GI50 (SR) of the same molecule?
**A.** 140 nM

**Q.** What about the GI50 (HT-29) of the same molecule?
**A.** 360 nM

**Q.** What about the GI50 (NCI-H522) of the same molecule?
**A.** 120 nM

— ChEMBL document CHEMBL1240422, “Design, synthesis and biological evaluation of 3,5-diaryl-isoxazoline/isoxazole-pyrrolobenzodiazepine conjugates as potential anticancer agents” (2010)
